What was measured:
IGROV-1 = assay: Antitumor activity against human IGROV1 cells; type: functional
Procedure, shortened: (§1)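 Run by the NCI in its in vitro disease-oriented screen of about 60 human tumour cell lines. For each line it reports pGI50 (50% net growth inhibition), pTGI (total growth inhibition) and pLC50 (50% net cell death), each as –log molar concentration. Where an effect was not reached within the tested range, the highest tested concentration was used.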

RPMI-8226 = assay: Antitumor activity against human RPMI8226 cells; type: functional; procedure, shortened: as §1
CCRF-CEM [1] = assay: Resistance index, Ratio of GI50 for human vinblastine-resistant CEM cells to GI50 for human CEM cells; type: functional
OVCAR-3 = assay: Antitumor activity against human OVCAR-3 cells; type: functional; procedure, shortened: as §1
Hs-578T = assay: Antitumor activity against human HS578T cells; type: functional; procedure, shortened: as §1
A549 = assay: Antitumor activity against human A549 cells; type: functional; procedure, shortened: as §1
SF-295 = assay: Antitumor activity against human SF295 cells; type: functional; procedure, shortened: as §1
SK-MEL-2 = assay: Antitumor activity against human SKMEL2 cells; type: functional; procedure, shortened: as §1
Tubulin (Sus scrofa) = Tubulin (Sus scrofa) (UniProt P02554+P02550); assay: Inhibition of pig brain tubulin polymerization
Tubulin (Sus scrofa), sequence (P02550 whole entry, looked up): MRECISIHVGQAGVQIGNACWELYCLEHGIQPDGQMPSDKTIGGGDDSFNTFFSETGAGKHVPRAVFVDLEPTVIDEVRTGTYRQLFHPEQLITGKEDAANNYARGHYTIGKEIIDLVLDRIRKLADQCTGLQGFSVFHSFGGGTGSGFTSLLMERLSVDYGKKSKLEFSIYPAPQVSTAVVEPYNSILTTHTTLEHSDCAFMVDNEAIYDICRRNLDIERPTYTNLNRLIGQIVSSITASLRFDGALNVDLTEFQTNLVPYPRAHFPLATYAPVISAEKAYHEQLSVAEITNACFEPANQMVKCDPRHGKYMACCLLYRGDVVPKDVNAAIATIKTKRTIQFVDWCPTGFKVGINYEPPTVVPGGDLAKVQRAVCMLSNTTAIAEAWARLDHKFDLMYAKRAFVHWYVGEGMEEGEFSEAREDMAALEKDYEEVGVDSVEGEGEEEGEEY
Tubulin (Sus scrofa), sequence (P02554 whole entry, looked up): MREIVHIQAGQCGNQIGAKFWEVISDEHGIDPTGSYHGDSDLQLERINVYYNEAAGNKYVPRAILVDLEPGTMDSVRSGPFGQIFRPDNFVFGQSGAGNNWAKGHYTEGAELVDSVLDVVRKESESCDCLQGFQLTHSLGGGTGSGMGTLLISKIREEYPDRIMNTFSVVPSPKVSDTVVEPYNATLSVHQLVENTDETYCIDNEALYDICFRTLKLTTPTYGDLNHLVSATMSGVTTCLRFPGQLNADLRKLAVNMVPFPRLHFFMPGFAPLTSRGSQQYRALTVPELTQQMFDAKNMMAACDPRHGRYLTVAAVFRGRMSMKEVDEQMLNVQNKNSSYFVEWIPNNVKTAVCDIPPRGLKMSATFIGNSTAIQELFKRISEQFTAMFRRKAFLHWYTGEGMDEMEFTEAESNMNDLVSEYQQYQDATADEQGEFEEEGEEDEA

CCRF-CEM [2] = assay: Antitumor activity against human CCRF-CEM cells; type: functional; procedure, shortened: as §1
SNB-75 = assay: Antitumor activity against human SNB75 cells; type: functional; conditions: Homo sapiens, SNB-75; procedure, shortened: as §1
A498 = assay: Antitumor activity against human A498 cells; type: functional; procedure, shortened: as §1
UACC-257 = assay: Antitumor activity against human UACC257 cells; type: functional
Procedure, shortened: (§2)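 NCI 60-cell-line screen. Parameters were GI50 (50% net growth inhibition), TGI and LC50, each reported as –log molar concentration. Where an effect was not reached within the tested range, the highest tested concentration was used in the calculation.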

OVCAR-5 = assay: Antitumor activity against human OVCAR5 cells; type: functional; procedure, shortened: as §1
NCI-H522 = assay: Antitumor activity against human NCI-H522 cells; type: functional; procedure, shortened: as §1
MCF7 [3] = assay: Growth inhibition of human multidrug-resistant MCF7 cells after 72 hrs by MTT assay; type: functional; conditions: MCF7, 72 h
Procedure, shortened: (§3)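 Growth inhibition by MTT after 72 h incubation. Resistant sublines: LoVoDoxo and MCF-7 MDR were kept in 0.1 µg/mL doxorubicin; CEMVbl-100 was selected against vinblastine. GI50 given as mean ± SEM of three independent experiments. Resistance index is resistant-line GI50 over parental GI50.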

NCI-H226 = assay: Antitumor activity against human NCI-H226 cells; type: functional; procedure, shortened: as §1
SW-620 = assay: Antitumor activity against human SW620 cells; type: functional; procedure, shortened: as §2
ACHN = assay: Antitumor activity against human ACHN cells; type: functional; procedure, shortened: as §1
786-0 = assay: Antitumor activity against human 786-0 cells; type: functional; procedure, shortened: as §1
MCF7 [4] = assay: Resistance index, Ratio of GI50 for human multidrug-resistant MCF7 cells to GI50 for human MCF7 cells; type: functional; procedure, shortened: as §3
UACC-62 = assay: Antitumor activity against human UACC62 cells; type: functional; procedure, shortened: as §2
OVCAR-4 = assay: Antitumor activity against human OVCAR4 cells; type: functional; procedure, shortened: as §1
NCI-H460 = assay: Antitumor activity against human NCI-H460 cells; type: functional; procedure, shortened: as §1
CAKI-1 = assay: Antitumor activity against human CAKI1 cells; type: functional; procedure, shortened: as §1
SK-OV-3 = assay: Antitumor activity against human SKOV3 cells; type: functional; procedure, shortened: as §1
MCF7 [5] = assay: Antitumor activity against human MCF7 cells; type: functional; procedure, shortened: as §1
SNB-19 = assay: Antitumor activity against human SNB19 cells; type: functional; procedure, shortened: as §1
SF-539 = assay: Antitumor activity against human SF539 cells; type: functional; procedure, shortened: as §1
OVCAR-8 = assay: Antitumor activity against human OVCAR8 cells; type: functional; procedure, shortened: as §1
TK-10 = assay: Antitumor activity against human TK10 cells; type: functional; procedure, shortened: as §2
RXF 393 = assay: Antitumor activity against human RXF393 cells; type: functional; procedure, shortened: as §1
MCF7 [6] = assay: Growth inhibition of human MCF7 cells after 72 hrs by MTT assay; type: functional; conditions: MCF7, 72 h; procedure, shortened: as §3
SF-268 [7] = assay: Cell viability against human SF268 cells at 10 uM; type: functional
SF-268 [8] = assay: Antitumor activity against human SF268 cells; type: functional; procedure, shortened: as §1
[9] = Antitumor activity against human […] cells; type: functional; procedure, shortened: as §1
SN12C = assay: Antitumor activity against human SN12C cells; type: functional; procedure, shortened: as §1
[10] = Antitumor activity against human NCI-H322 cells; type: functional; procedure, shortened: as §1
HT-29 = assay: Antitumor activity against human HT29 cells; type: functional; procedure, shortened: as §1
SK-MEL-28 = assay: Antitumor activity against human SKMEL28 cells; type: functional; procedure, shortened: as §1
[11] = read-out: Log LC50 (the source's name) (converted)

Structure (SMILES): O=c1[nH]c2cc(Cl)c(Cl)cc2n2cc3ccccc3c12
- GI50 (IGROV-1): 17.4 µM
- CC50 (IGROV-1; [11]): 56.2 µM
- TGI (IGROV-1; read-out: pTGI (converted)): 30.9 µM
- GI50 (RPMI-8226): 22.4 µM
- CC50 (RPMI-8226; [11]): > 100 µM
- TGI (RPMI-8226; read-out: pTGI (converted)): 49 µM
- RatioGI50 (CCRF-CEM [1]): 0.86
- GI50 (OVCAR-3): 18.6 µM
- LC50 (50% net cell death) (OVCAR-3): 57.5 µM
- TGI (OVCAR-3; read-out: pTGI (converted)): 32.4 µM
- GI50 (Hs-578T): 20 µM
- CC50 (Hs-578T; [11]): > 100 µM
- TGI (Hs-578T; read-out: pTGI (converted)): 52.5 µM
- GI50 (A549): 19.1 µM
- CC50 (A549; [11]): 63.1 µM
- TGI (A549; read-out: pTGI (converted)): 34.7 µM
- GI50 (SF-295): 16.2 µM
- CC50 (SF-295; [11]): 55 µM
- TGI (SF-295; read-out: pTGI (converted)): 30.2 µM
- GI50 (SK-MEL-2): 25.1 µM
- LC50 (SK-MEL-2): > 100 µM
- TGI (SK-MEL-2; read-out: pTGI (converted)): 53.7 µM
- Activity (Tubulin (Sus scrofa)): > 10 µM
- GI50 (CCRF-CEM [2]): 21.9 µM
- LC50 (CCRF-CEM [2]): > 100 µM
- TGI (CCRF-CEM [2]; read-out: pTGI (converted)): 49 µM
- GI50 (SNB-75): 21.4 µM
- LC50 (SNB-75): > 100 µM
- TGI (SNB-75; read-out: pTGI (converted)): 53.7 µM
- GI50 (A498): 15.8 µM
- CC50 (A498; [11]): 56.2 µM
- TGI (A498; read-out: pTGI (converted)): 30.2 µM
- GI50 (UACC-257): 20.4 µM
- LC50 (UACC-257): > 100 µM
- TGI (UACC-257; read-out: pTGI (converted)): 49 µM
- GI50 (OVCAR-5): 17 µM
- LC50 (50% net cell death) (OVCAR-5): 55 µM
- TGI (OVCAR-5; read-out: pTGI (converted)): 30.9 µM
- GI50 (NCI-H522): 10.2 µM
- CC50 (NCI-H522; [11]): 93.3 µM
- TGI (NCI-H522; read-out: pTGI (converted)): 30.9 µM
- GI50 (MCF7 [3]): 7.6 µM
- GI50 (NCI-H226): 18.6 µM
- LC50 (50% net cell kill) (NCI-H226): 69.2 µM
- TGI (NCI-H226; read-out: pTGI (converted)): 35.5 µM
- GI50 (SW-620): 15.8 µM
- CC50 (SW-620; [11]): 53.7 µM
- TGI (SW-620; read-out: pTGI (converted)): 29.5 µM
- GI50 (ACHN): 15.5 µM
- LC50 (50% net cell kill) (ACHN): 53.7 µM
- TGI (ACHN; read-out: pTGI (converted)): 28.8 µM
- GI50 (786-0): 25.1 µM
- CC50 (786-0; [11]): 63.1 µM
- TGI (786-0; read-out: pTGI (converted)): 39.8 µM
- RatioGI50 (MCF7 [4]): 2.3
- GI50 (UACC-62): 16.6 µM
- LC50 (UACC-62): 55 µM
- TGI (UACC-62; read-out: pTGI (converted)): 30.2 µM
- GI50 (OVCAR-4): 20.4 µM
- LC50 (50% net cell kill) (OVCAR-4): > 100 µM
- TGI (OVCAR-4; read-out: pTGI (converted)): 50.1 µM
- GI50 (NCI-H460): 18.6 µM
- CC50 (NCI-H460; [11]): 57.5 µM
- TGI (NCI-H460; read-out: pTGI (converted)): 33.1 µM
- GI50 (CAKI-1): 20.4 µM
- LC50 (CAKI-1): 58.9 µM
- TGI (CAKI-1; read-out: pTGI (converted)): 34.7 µM
- GI50 (SK-OV-3): 18.2 µM
- LC50 (50% net cell kill) (SK-OV-3): 61.7 µM
- TGI (SK-OV-3; read-out: pTGI (converted)): 33.1 µM
- GI50 (MCF7 [5]): 21.4 µM
- LC50 (50% net cell kill) (MCF7 [5]): 72.4 µM
- TGI (MCF7 [5]; read-out: pTGI (converted)): 39.8 µM
- GI50 (SNB-19): 21.9 µM
- CC50 (SNB-19; [11]): > 100 µM
- TGI (SNB-19; read-out: pTGI (converted)): 56.2 µM
- GI50 (SF-539): 19.1 µM
- LC50 (50% net cell kill) (SF-539): 81.3 µM
- TGI (SF-539; read-out: pTGI (converted)): 39.8 µM
- GI50 (OVCAR-8): 18.6 µM
- LC50 (50% net cell death) (OVCAR-8): 57.5 µM
- TGI (OVCAR-8; read-out: pTGI (converted)): 32.4 µM
- GI50 (TK-10): 16.6 µM
- CC50 (TK-10; [11]): 55 µM
- TGI (TK-10; read-out: pTGI (converted)): 30.2 µM
- GI50 (RXF 393): 17.4 µM
- CC50 (RXF 393; [11]): 56.2 µM
- TGI (RXF 393; read-out: pTGI (converted)): 30.9 µM
- GI50 (MCF7 [6]): 3.3 µM
- Activity (SF-268 [7]): 13%
- GI50 (SF-268 [8]): 24 µM
- CC50 (SF-268 [8]; [11]): 75.9 µM
- TGI (SF-268 [8]; read-out: pTGI (converted)): 42.7 µM
- GI50 [9]: 17.4 µM
- LC50 [9]: 61.7 µM
- TGI ([9]; read-out: pTGI (converted)): 32.4 µM
- GI50 (SN12C): 15.8 µM
- LC50 (SN12C): 55 µM
- TGI (SN12C; read-out: pTGI (converted)): 29.5 µM
- GI50 [10]: 13.5 µM
- LC50 (50% net cell death) [10]: 55 µM
- TGI ([10]; read-out: pTGI (converted)): 26.9 µM
- GI50 (HT-29): 28.8 µM
- LC50 (HT-29): > 100 µM
- TGI (HT-29; read-out: pTGI (converted)): > 100 µM
- GI50 (SK-MEL-28): 33.1 µM
- CC50 (SK-MEL-28; [11]): > 100 µM
- TGI (SK-MEL-28; read-out: pTGI (converted)): > 100 µM
